Data as given in ChEMBL document CHEMBL4145521, “Regioselective synthesis of 3,4-diaryl-5-unsubstituted isoxazoles, analogues of natural cytostatic combretastatin A4” (Eur J Med Chem, 2018).

Assays:
Assay type in all cases: functional
[1] = test system: Paracentrotus lividus; assay: Antimitotic activity against Paracentrotus lividus embryo assessed as cleavage arrest measured at 5.5 hrs post fertilization by light microscopy
Summary of the method: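 Sea urchin eggs were fertilized with diluted sperm and cultured at room temperature in filtered seawater with paddle agitation (60 rpm), at up to 2000 embryos/mL. The effective threshold concentration causing cleavage alteration, death before hatching or full mitotic arrest was scored in duplicate.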

[2] = test system: SW-620; assay: Cytotoxicity against human SW620 cells assessed as cell growth at 0.01 uM incubated for 48 hrs by sulforhodamine B assay relative to control; conditions: SW-620, 48 h, read-out: Activity
[3] = test system: SF-539; assay: Cytotoxicity against human SF539 cells assessed as cell growth at 0.01 uM incubated for 48 hrs by sulforhodamine B assay relative to control; conditions: SF-539, 48 h, read-out: Activity
[4] = test system: SNB-75; assay: Cytotoxicity against human SNB75 cells assessed as cell growth at 0.01 uM incubated for 48 hrs by sulforhodamine B assay relative to control; conditions: SNB-75, 48 h, read-out: Activity
[5] = test system: OVCAR-4; assay: Cytotoxicity against human OVCAR4 cells assessed as cell growth at 0.01 uM incubated for 48 hrs by sulforhodamine B assay relative to control; conditions: OVCAR-4, 48 h, read-out: Activity
[6] = test system: UO-31; assay: Cytotoxicity against human UO31 cells assessed as cell growth at 0.01 uM incubated for 48 hrs by sulforhodamine B assay relative to control; conditions: UO-31, 48 h, read-out: Activity
[7] = test system: MCF7; assay: Cytotoxicity against human MCF7 cells assessed as cell growth at 0.01 uM incubated for 48 hrs by sulforhodamine B assay relative to control; conditions: MCF7, 48 h, read-out: Activity
[8] = test system: NCI-H522; assay: Cytotoxicity against human NCI-H522 cells assessed as cell growth at 0.1 uM incubated for 48 hrs by sulforhodamine B assay relative to control; conditions: NCI-H522, 48 h, read-out: Activity
[9] = test system: HCT-116; assay: Cytotoxicity against human HCT116 cells assessed as cell growth at 0.1 uM incubated for 48 hrs by sulforhodamine B assay relative to control; conditions: HCT-116, 48 h, read-out: Activity
[10] = test system: SF-295; assay: Cytotoxicity against human SF295 cells assessed as cell growth at 0.1 uM incubated for 48 hrs by sulforhodamine B assay relative to control; conditions: SF-295, 48 h, read-out: Activity
[11] = test system: SNB-19; assay: Cytotoxicity against human SNB19 cells assessed as cell growth at 0.1 uM incubated for 48 hrs by sulforhodamine B assay relative to control; conditions: SNB-19, 48 h, read-out: Activity
[12] = test system: MDA-MB-435; assay: Cytotoxicity against human MDA-MB-435 cells assessed as cell growth at 0.1 uM incubated for 48 hrs by sulforhodamine B assay relative to control; conditions: MDA-MB-435, 48 h, read-out: Activity
[13] = test system: SK-OV-3; assay: Cytotoxicity against human SKOV3 cells assessed as cell growth at 0.1 uM incubated for 48 hrs by sulforhodamine B assay relative to control; conditions: SK-OV-3, 48 h, read-out: Activity
[14] = test system: CAKI-1; assay: Cytotoxicity against human Caki1 cells assessed as cell growth at 0.1 uM incubated for 48 hrs by sulforhodamine B assay relative to control; conditions: CAKI-1, 48 h, read-out: Activity
[15] = test system: DU-145; assay: Cytotoxicity against human DU145 cells assessed as cell growth at 0.1 uM incubated for 48 hrs by sulforhodamine B assay relative to control; conditions: DU-145, 48 h, read-out: Activity
[16] = test system: HOP-62; assay: Cytotoxicity against human HOP62 cells assessed as cell growth at 1 uM incubated for 48 hrs by sulforhodamine B assay relative to control; conditions: HOP-62, 48 h, read-out: Activity
[17] = test system: NCI-H522; assay: Cytotoxicity against human NCI-H522 cells assessed as cell growth at 1 uM incubated for 48 hrs by sulforhodamine B assay relative to control; conditions: NCI-H522, 48 h, read-out: Activity
[18] = test system: SNB-75; assay: Cytotoxicity against human SNB75 cells assessed as cell growth at 1 uM incubated for 48 hrs by sulforhodamine B assay relative to control; conditions: SNB-75, 48 h, read-out: Activity
[19] = test system: OVCAR-3; assay: Cytotoxicity against human OVCAR3 cells assessed as cell growth at 1 uM incubated for 48 hrs by sulforhodamine B assay relative to control; conditions: OVCAR-3, 48 h, read-out: Activity
[20] = test system: T47D; assay: Cytotoxicity against human T47D cells assessed as cell growth at 1 uM incubated for 48 hrs by sulforhodamine B assay relative to control; conditions: read-out: Activity
[21] = test system: HT-29; assay: Cytotoxicity against human HT-29 cells assessed as cell growth at 10 uM incubated for 48 hrs by sulforhodamine B assay relative to control; conditions: HT-29, 48 h, read-out: Activity
[22] = test system: UACC-62; assay: Cytotoxicity against human UACC62 cells assessed as cell growth at 10 uM incubated for 48 hrs by sulforhodamine B assay relative to control; conditions: UACC-62, 48 h, read-out: Activity
[23] = test system: TK-10; assay: Cytotoxicity against human TK10 cells assessed as cell growth at 10 uM incubated for 48 hrs by sulforhodamine B assay relative to control; conditions: TK-10, 48 h, read-out: Activity
[24] = test system: NCI/ADR-RES; assay: Cytotoxicity against human NCI/ADR-RES cells assessed as cell growth at 100 uM incubated for 48 hrs by sulforhodamine B assay relative to control; conditions: read-out: Activity
[25] = test system: CAKI-1; assay: Cytotoxicity against human Caki1 cells assessed as cell growth at 100 uM incubated for 48 hrs by sulforhodamine B assay relative to control; conditions: CAKI-1, 48 h, read-out: Activity
[26] = test system: MDA-MB-231; assay: Cytotoxicity against human MDA-MB-231 cells assessed as cell growth at 100 uM incubated for 48 hrs by sulforhodamine B assay relative to control; conditions: MDA-MB-231, 48 h, read-out: Activity
[27] = test system: HL-60(TB); assay: Cytotoxicity against human HL-60(TB) cells incubated for 48 hrs by sulforhodamine B assay; conditions: HL-60, 48 h
[28] = test system: K562; assay: Cytotoxicity against human K562 cells incubated for 48 hrs by sulforhodamine B assay; conditions: K562, 48 h
[29] = test system: RPMI-8226; assay: Cytotoxicity against human RPMI8226 cells incubated for 48 hrs by sulforhodamine B assay; conditions: RPMI-8226, 48 h
[30] = test system: SK-MEL-2; assay: Cytotoxicity against human SK-MEL-2 cells incubated for 48 hrs by sulforhodamine B assay; conditions: SK-MEL-2, 48 h
[31] = read-out: LC50 (the source's name)
[32] = read-out: pLC50 (the source's name) (converted)

SMILES: COc1ccc(-c2nocc2-c2cc(OC)c(OC)c(OC)c2)cc1
- EC [1]: 0.1 µM
- growth at 0.01 µM [2]: 94%
- growth at 0.01 µM [3]: 86%
- growth at 0.01 µM [4]: 74%
- growth at 0.01 µM [5]: 86%
- growth at 0.01 µM [6]: 90%
- growth at 0.01 µM [7]: 86%
- growth at 0.1 µM [8]: -12%
- growth at 0.1 µM [9]: 21%
- growth at 0.1 µM [10]: 36%
- growth at 0.1 µM [11]: 69%
- growth at 0.1 µM [12]: 3%
- growth at 0.1 µM [13]: 60%
- growth at 0.1 µM [14]: 62%
- growth at 0.1 µM [15]: 71%
- growth at 1 µM [16]: 39%
- growth at 1 µM [17]: -39%
- growth at 1 µM [18]: 4%
- growth at 1 µM [19]: 1%
- growth at 1 µM [20]: 37%
- growth at 10 µM [21]: 3%
- growth at 10 µM [22]: 5%
- growth at 10 µM [23]: 18%
- growth at 100 µM [24]: -7%
- growth at 100 µM [25]: 14%
- growth at 100 µM [26]: -15%
- GI50 ([27]; read-out: GI50): 48.8 nM
- CC50 [27, 31]: > 100000 nM
- TGI ([27]; read-out: TGI): 391 nM
- GI50 ([27]; read-out: pGI50 (converted)): 49 nM
- CC50 [27, 32]: > 100000 nM
- TGI ([27]; read-out: pTGI (converted)): 389 nM
- GI50 ([28]; read-out: GI50): 47.1 nM
- LC50 (50% lethal concentration) ([28]; read-out: LC50): > 100000 nM
- TGI ([28]; read-out: TGI): > 100000 nM
- GI50 ([28]; read-out: pGI50 (converted)): 46.8 nM
- LC50 (50% lethal concentration) ([28]; read-out: pLC50 (converted)): > 100000 nM
- TGI ([28]; read-out: pTGI): > 100000 nM
- GI50 ([29]; read-out: GI50): 440 nM
- CC50 [29, 31]: > 100000 nM
- TGI ([29]; read-out: TGI): 30500 nM
- GI50 ([29]; read-out: pGI50 (converted)): 437 nM
- CC50 [29, 32]: > 100000 nM
- TGI ([29]; read-out: pTGI (converted)): 30200 nM
- GI50 ([30]; read-out: GI50): 66.4 nM
- CC50 [30, 31]: > 100000 nM
- TGI ([30]; read-out: TGI): 69200 nM
- GI50 ([30]; read-out: pGI50 (converted)): 66.1 nM
- CC50 [30, 32]: > 100000 nM
- TGI ([30]; read-out: pTGI (converted)): 69200 nM
